Data reported in ChEMBL document CHEMBL1148551, “Synthesis and biological evaluation of novel heterocyclic quinones as inhibitors of the dual specificity protein phosphatase CDC25C” (Bioorg Med Chem Lett, 2006).

Tests used:
DU-145 = experiment: Antiproliferative activity against human androgen-independent prostate carcinoma DU145 cell line by colorimetric assay; type: functional, cell-based
Outline: (§1)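 WST1 tetrazolium salt cleavage by mitochondrial dehydrogenases in viable cells, colorimetric read-out. IC50 given as mean ± SEM from at least two experiments, with four or eight determinations per tested concentration.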

[1] = target: T1, M-phase inducer phosphatase 3 (Homo sapiens, UniProt P30307); experiment: Inhibitory activity against recombinant CDC25C
T1 sequence (P30307 whole entry): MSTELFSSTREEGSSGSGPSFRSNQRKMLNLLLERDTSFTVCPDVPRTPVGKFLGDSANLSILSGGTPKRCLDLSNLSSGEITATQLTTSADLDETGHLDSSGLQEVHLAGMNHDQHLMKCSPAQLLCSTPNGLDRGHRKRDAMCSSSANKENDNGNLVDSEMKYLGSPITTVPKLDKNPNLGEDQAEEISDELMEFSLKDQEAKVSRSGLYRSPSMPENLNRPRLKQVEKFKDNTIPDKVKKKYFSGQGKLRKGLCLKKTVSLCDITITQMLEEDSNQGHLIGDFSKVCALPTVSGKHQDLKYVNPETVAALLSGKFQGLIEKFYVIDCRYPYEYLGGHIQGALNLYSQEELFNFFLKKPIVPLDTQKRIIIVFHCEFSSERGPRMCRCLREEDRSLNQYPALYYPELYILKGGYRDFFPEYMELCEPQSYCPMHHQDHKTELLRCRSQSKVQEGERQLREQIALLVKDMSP
Outline: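 Recombinant maltose binding protein (MBP)-CDC25C fusion enzyme, with 3-O-methylfluorescein phosphate (OMFP) as substrate. IC50 given as mean ± SEM from at least two, usually three, independent experiments.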

MIA PaCa-2 = experiment: Antiproliferative activity against human pancreatic carcinoma Mia PaCa2 cell line by colorimetric assay; type: functional, cell-based; outline: as §1

Compound	IC50 (DU-145) [nM]	IC50 [1] [nM]	IC50 (MIA PaCa-2) [nM]
CCc1nc2c([nH]1)C(=O)/C(=N/CCN(C)C)C=C2O	> 10000	12000	18000
CCc1nc2c(o1)C(O)=C/C(=N\CCN(C)C)C2=O	220	130	440
CN(C)CC/N=C1\C=C(O)c2oc(-c3ccccc3)nc2C1=O	210	230	150
Cc1nc2c(s1)C(O)=C/C(=N\CCN(C)C)C2=O	110	150	180
CC1=CC(=O)c2ccccc2C1=O [MENADIONE]	11000	–	6200
CN(C)CC/N=C1\C=C(O)c2cn(C)cc2C1=O	–	81000	–
CN(C)CC/N=C1\C=C(O)c2[nH]c(-c3ccccc3)nc2C1=O	> 10000	17000	12000
CCc1nc2c(o1)C(=O)C(NCCN(C)C)=CC2=O	220	130	440
O=C1C(Cl)=C(NCCN2CCOCC2)C(=O)c2ncccc21	2300	–	2500
CN(C)CC/N=C1\C=C(O)c2nc(-c3ccccc3)oc2C1=O	210	230	150
CN(C)CC/N=C1\C=C(O)c2nn(-c3ccccc3)cc2C1=O	–	12000	–
CN(C)CC/N=C1\C=C(O)c2cn(-c3ccccc3)nc2C1=O	–	12000	–
